In PubChem BioAssay AID504347 (Broad Institute, 2011):
Active and inactive are the calls of the source.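 How the source made its calls: active means fitted curve climbs past 10% caspase activation, relative to the positive control, at or below the top valid tested dose; inactive means the rest, including activity in the opposite direction.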

Tested on: not listed separately
Assay: caspase-3/7 readout of A1 inhibition in A1-2A-BIM fibroblasts – cell-based, MEF A1-2A-BIM, luminescence, dry powder, set 4, dose response (AID 504347)
Settings: MEF A1-2A-BIM cells, caspase-3/7 luminescence; at 35 µM (top of the series)
In short: (§1)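 System: mouse embryonic fibroblasts co-expressing A1-2A-BIM construct / Amount: 2500 cells/well / Buffer or medium: RPMI-1640, 10% FBS / Schedule: 3 h compound at 37 °C, 1 h reagent at RT / Technique: Caspase-3/7 DEVD-luciferin luminescence / Evaluation: caspase activation indicated by luminescence increase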

SMILES | caspase activation
C/C(=N\Nc1nc(N2CCCCC2)nc(N2CCCCC2)n1)c1ccc(F)cc1 | 0.602% (inactive)
COc1ccc(CCNc2nc(N3CCOCC3)nc(N3CCOCC3)n2)cc1OC | 4.68% (inactive)
Cc1ccc(Sc2c(Sc3ccc(C)cc3)c3ccccc3n(C)c2=O)cc1 | -0.138% (inactive)

Tested on: MEF A1-2A-BIM cells, caspase-3/7 luminescence
Assay: as above
Settings: not given
In short: as §1

SMILES | AC10 [µM]
Cc1ccc(Sc2c([N+](=O)[O-])c(=O)n(Cc3ccccc3)c3ccccc23)cc1 | 17.8
COCCn1c(=O)c([N+](=O)[O-])c(Sc2ccc(C)cc2)c2ccccc21 | 6.43
O=C(COc1ccc(Cl)cc1Cl)NNc1nc(N2CCOCC2)nc(N2CCOCC2)n1 | 28.5
Cn1c(=O)c([N+](=O)[O-])c(-n2cnc3ccccc32)c2ccccc21 | 8.18
CCn1c(=O)c([N+](=O)[O-])c(Sc2ccc(C)cc2)c2ccccc21 | 15
Cn1c(=O)c([N+](=O)[O-])c(Cl)c2ccccc21 | 0.96
O=c1c([N+](=O)[O-])c(Cl)c2ccccc2n1Cc1ccccc1 | 2.53
COCCn1c(=O)c(Sc2ccc(C)cc2)c(Sc2ccc(C)cc2)c2ccccc21 | 20.2
O=c1[nH]c2ccccc2c(Cl)c1[N+](=O)[O-] | 2.8
